Measurements from ChEMBL document CHEMBL4610036, “Discovery of small molecule antagonists of chemokine receptor CXCR6 that arrest tumor growth in SK-HEP-1 mouse xenografts as a model of hepatocellular carcinoma” (Bioorg Med Chem Lett, 2020).
Active and inactive are the calls of the source. No cut-off for these calls is given here.

Legend:
[1] = biological target: T1, C-X-C chemokine receptor type 6 (Homo sapiens, UniProt O00574); experiment: Antagonist activity at Prolink-tagged human CXCR6 receptor assessed as inhibition of CXCL16-induced beta-arrestin recruitment by DiscoveRx cell based assay
Target sequence in this assay (O00574 whole entry): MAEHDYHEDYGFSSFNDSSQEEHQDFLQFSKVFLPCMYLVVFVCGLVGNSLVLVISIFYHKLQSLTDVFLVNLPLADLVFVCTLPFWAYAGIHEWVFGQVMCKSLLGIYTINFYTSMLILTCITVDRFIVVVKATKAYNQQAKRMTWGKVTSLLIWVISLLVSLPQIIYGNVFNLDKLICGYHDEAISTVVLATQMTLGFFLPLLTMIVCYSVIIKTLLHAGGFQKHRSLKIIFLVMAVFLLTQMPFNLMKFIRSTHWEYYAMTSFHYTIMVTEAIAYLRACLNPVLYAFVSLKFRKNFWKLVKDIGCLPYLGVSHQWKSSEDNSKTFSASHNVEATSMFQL

[2] = biological target: T1, C-X-C chemokine receptor type 6; experiment: Antagonist activity at Prolink-tagged human CXCR6 receptor assessed as inhibition of forskolin-induced cAMP accumulation by DiscoveRx cell based assay relative to control; format: functional; parameters: concentration or dose not given beside the values
How it was run: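 CXCR6 β-arrestin cells in OptiMEM with 2% FBS, 500 cells/well, grown overnight; compounds added, then forskolin with 20 nM CXCL16 (stock concentrations) in HBSS/HEPES/BSA with RO-20-1724, 30 min at room temperature. cAMP read by LANCE Ultra TR-FRET after a further 30 min. Hill slope fixed at 1; at least two runs on different days, averaged pIC50 ± SD.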
Target sequence in this assay (O00574 whole entry, looked up): as the sequence (O00574 whole entry) above

[3] = biological target: T1, C-X-C chemokine receptor type 6; experiment: Antagonist activity at Prolink-tagged human CXCR6 receptor assessed as inhibition of CXCL16-induced beta-arrestin recruitment by DiscoveRx cell based assay relative to control; parameters: concentration or dose not given beside the values
How it was run: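 CXCR6 β-arrestin cells in assay media without G418/hygromycin, 800 cells/well, grown overnight at 37 °C; compounds added acoustically (DMSO ≤0.3%), then 20 nM CXCL16 (final) for 90 min at 37 °C. PathHunter luminescence read. Normalized between CXCL16-alone and no-ligand wells; four-parameter fit with Hill slope fixed at 1; at least two runs on different days, averaged pIC50 ± SD.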
Target sequence in this assay (O00574 whole entry, looked up): as the sequence (O00574 whole entry) above

[4] = biological target: T1, C-X-C chemokine receptor type 6; experiment: Antagonist activity at Prolink-tagged human CXCR6 receptor assessed as inhibition of forskolin-induced cAMP accumulation by DiscoveRx cell based assay; format: functional
How it was run: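 Lance Ultra TR-FRET cAMP assay in CXCR6 β-arrestin cells, 500 cells/well in OptiMEM/2% FBS, grown overnight. Compound added, then forskolin (2.5 mM stock) in HBSS/HEPES/BSA/RO-20-1724 with or without 20 nM CXCL16, 30 min at room temperature. Eu-cAMP tracer and ULight anti-cAMP antibody added, read after 30 min. Curve fit with Hill slope 1; ≥2 independent runs.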
Target sequence in this assay (O00574 whole entry): as above

| SMILES | IC50 [1] | inhibition ([2]; concentration not given here) | inhibition ([3]; concentration not given here) | IC50 [4] | inhibition [2] | inhibition [3] |
| --- | --- | --- | --- | --- | --- | --- |
| COc1cc(C(=O)N[C@@H]2C[C@H]3CCC[C@@H](C2)N3CC(=O)Nc2cccc(Cl)c2)cc(OC)c1OC | 0.41 µM | 97% | 105% | 4.3 µM | – | – |
| COc1cc(C(=O)N[C@@H]2C[C@H]3CCC[C@@H](C2)N3CC(=O)Nc2ccccc2)cc(OC)c1OC | 5.8 µM | 86% | 65% | 30.6 µM | – | – |
| COc1cc(C(=O)N[C@@H]2C[C@H]3CCC[C@@H](C2)N3Cc2cc3ccccc3[nH]2)cc(OC)c1OC | 23.7 µM | – | 64% | > 50 µM | inactive | – |
| COc1cc(C(=O)N[C@@H]2C[C@H]3CCC[C@@H](C2)N3Cc2nc3ccccc3s2)cc(OC)c1OC | 0.3 µM | 85% | 101% | 7.9 µM | – | – |
| COc1cc(C(=O)N[C@@H]2C[C@H]3CCC[C@@H](C2)N3Cc2ccc3ccccc3c2)cc(OC)c1OC | 3.4 µM | 30% | 94% | 47.3 µM | – | – |
| COc1cc(C(=O)N[C@@H]2C[C@H]3CCC[C@@H](C2)N3CC(=O)Nc2cc(Cl)ccc2Cl)cc(OC)c1OC | 0.13 µM | 101% | 99% | 0.7 µM | – | – |
| COc1ccccc1CN1[C@@H]2CCC[C@H]1C[C@H](NC(=O)c1cc(OC)c(OC)c(OC)c1)C2 | > 50 µM | – | – | > 50 µM | inactive | inactive |
| COc1cc(C(=O)N[C@@H]2C[C@H]3CCC[C@@H](C2)N3Cc2nc3ccccc3o2)cc(OC)c1OC | 6.9 µM | 26% | 83% | > 50 µM | – | – |
| COc1cc(C(=O)N[C@@H]2C[C@H]3CCC[C@@H](C2)N3Cc2nc3ccc(Cl)cc3s2)cc(OC)c1OC | 0.27 µM | 83% | 103% | 14 µM | – | – |
| COc1cc(C(=O)N[C@@H]2C[C@H]3CCC[C@@H](C2)N3CC(=O)Nc2cccc(Br)c2)cc(OC)c1OC | 0.35 µM | 92% | 104% | 3.8 µM | – | – |
| COc1cc(C(=O)N[C@@H]2C[C@H]3CCC[C@@H](C2)N3Cc2cn3ccccc3n2)cc(OC)c1OC | > 50 µM | – | – | > 50 µM | inactive | inactive |
| COc1cc(C(=O)N[C@@H]2C[C@H]3CCC[C@@H](C2)N3Cc2nc3c(C)cccc3s2)cc(OC)c1OC | 0.25 µM | 86% | 100% | 4.8 µM | – | – |
| COc1cc(C(=O)N[C@@H]2C[C@H]3CCC[C@@H](C2)N3CC(=O)Nc2ccc(F)cc2)cc(OC)c1OC | 5.8 µM | 90% | 100% | 30.7 µM | – | – |
| COc1cc(C(=O)N[C@@H]2C[C@H]3CCC[C@@H](C2)N3CC(=O)c2nc3ccccc3s2)cc(OC)c1OC | 12.7 µM | – | 75% | > 50 µM | inactive | – |
| COc1cc(C(=O)N[C@@H]2C[C@H]3CCC[C@@H](C2)N3CC(=O)Nc2cccc(F)c2)cc(OC)c1OC | 0.84 µM | 103% | 104% | 8.5 µM | – | – |
| COc1cc(C(=O)N[C@@H]2C[C@H]3CCC[C@@H](C2)N3CC(=O)Nc2ccc(Cl)cc2)cc(OC)c1OC | 1.5 µM | 93% | 101% | 14.2 µM | – | – |
| COc1cc(C(=O)N[C@@H]2C[C@H]3CCC[C@@H](C2)N3CC(=O)Nc2ccccc2C)cc(OC)c1OC | 0.79 µM | 101% | 104% | 9.3 µM | – | – |
| COc1cc(C(=O)N[C@@H]2C[C@H]3CCC[C@@H](C2)N3CC(=O)Nc2ccccc2Br)cc(OC)c1OC | 0.16 µM | 104% | 105% | 0.9 µM | – | – |
| O=C(CN1[C@@H]2CCC[C@H]1C[C@H](NC(=O)c1ccc3c(c1)OCO3)C2)Nc1ccc(Cl)cc1 | > 40 µM | 84% | – | 5.3 µM | – | inactive |
| COc1cc(C(=O)N[C@@H]2C[C@H]3CCC[C@@H](C2)N3Cc2ccc(Cl)cc2)cc(OC)c1OC | 23.7 µM | 58% | 90% | 38.6 µM | – | – |

| SMILES | IC50 [1] | inhibition ([2]; concentration not given here) | inhibition ([3]; concentration not given here) | IC50 [4] | inhibition [2] | inhibition [3] |
| --- | --- | --- | --- | --- | --- | --- |
| COc1ccccc1NC(=O)CN1[C@@H]2CCC[C@H]1C[C@H](NC(=O)c1cc(OC)c(OC)c(OC)c1)C2 | 2.1 µM | 100% | 102% | 14.7 µM | – | – |
| COc1cc(C(=O)N[C@@H]2C[C@H]3CCC[C@@H](C2)N3Cc2cc3ccccc3s2)cc(OC)c1OC | 0.9 µM | 49% | 93% | 25 µM | – | – |
| COc1cc(C(=O)N[C@@H]2C[C@H]3CCC[C@@H](C2)N3Cc2c[nH]c3ccccc23)cc(OC)c1OC | > 50 µM | – | – | > 50 µM | inactive | inactive |
| CCOC(=O)c1ccccc1NC(=O)CN1[C@@H]2CCC[C@H]1C[C@H](NC(=O)c1cc(OC)c(OC)c(OC)c1)C2 | 1.6 µM | 96% | 79% | 6.9 µM | – | – |
| COc1cc(C(=O)N[C@@H]2C[C@H]3CCC[C@@H](C2)N3Cc2nc3ccccc3[nH]2)cc(OC)c1OC | 10.5 µM | – | 84% | > 40 µM | inactive | – |
| COc1cc(C(=O)N[C@@H]2C[C@H]3CCC[C@@H](C2)N3CC(=O)Nc2ccccc2C#N)cc(OC)c1OC | 0.93 µM | 105% | 91% | 7 µM | – | – |
| COc1ccc(C(=O)N[C@@H]2C[C@H]3CCC[C@@H](C2)N3CC(=O)Nc2ccc(Cl)cc2)cc1OC | > 40 µM | – | – | > 40 µM | inactive | inactive |
| COc1cc(C(=O)N[C@@H]2C[C@H]3CCC[C@@H](C2)N3CC(=O)Nc2ccccc2C(F)(F)F)cc(OC)c1OC | 0.64 µM | 105% | 101% | 7.9 µM | – | – |
| COc1cc(C(=O)N[C@@H]2C[C@H]3CCC[C@@H](C2)N3CC(=O)Nc2c(C)cccc2C)cc(OC)c1OC | > 40 µM | – | – | > 40 µM | inactive | inactive |
| COc1ccc(CN2[C@@H]3CCC[C@H]2C[C@H](NC(=O)c2cc(OC)c(OC)c(OC)c2)C3)cc1 | > 50 µM | – | – | > 50 µM | inactive | inactive |
| COc1cc(C(=O)N[C@@H]2C[C@H]3CCC[C@@H](C2)N3Cc2nc3c(Br)cccc3s2)cc(OC)c1OC | 0.08 µM | 91% | 102% | 1 µM | – | – |
| COc1cc(C(=O)N[C@@H]2C[C@H]3CCC[C@@H](C2)N3Cc2nc3cccc(Cl)c3s2)cc(OC)c1OC | 0.26 µM | 93% | 102% | 8.9 µM | – | – |
| COc1cc(C(=O)NC2CCN(CC(=O)Nc3ccccc3)CC2)cc(OC)c1OC | > 40 µM | – | – | > 40 µM | inactive | inactive |
| COc1cc(C(=O)N[C@@H]2C[C@H]3CCC[C@@H](C2)N3CC(=O)Nc2cccc(Cl)c2Cl)cc(OC)c1OC | 0.12 to 0.16 µM | 39 to 78% | 96 to 102% | 0.41 to 25.6 µM | – | – |
| COc1ccc(C(=O)N[C@@H]2C[C@H]3CCC[C@@H](C2)N3CC(=O)Nc2ccc(Cl)cc2)cc1 | > 40 µM | 94% | – | 5.9 µM | – | inactive |
| COc1cc(C(=O)N[C@@H]2C[C@H]3CCC[C@@H](C2)N3CC(=O)Nc2cc(Cl)cc(Cl)c2)cc(OC)c1OC | 0.31 µM | 96% | 104% | 1.3 µM | – | – |
| COc1cc(C(=O)N[C@@H]2C[C@H]3CCC[C@@H](C2)N3CC(=O)Nc2ccc(C)cc2)cc(OC)c1OC | 9.5 µM | – | 100% | > 40 µM | inactive | – |
| COc1cccc(C(=O)N[C@@H]2C[C@H]3CCC[C@@H](C2)N3CC(=O)Nc2ccc(Cl)cc2)c1 | > 40 µM | 87% | – | 14.5 µM | – | inactive |
| COc1cc(C(=O)N[C@@H]2C[C@H]3CCC[C@@H](C2)N3Cc2nc3c(F)cccc3s2)cc(OC)c1OC | 0.11 µM | 105% | 103% | 1.9 µM | – | – |
| COc1cc(C(=O)N[C@@H]2C[C@H]3CC[C@@H](C2)N3CC(=O)Nc2ccccc2)cc(OC)c1OC | – | – | 63% | > 40 µM | inactive | – |
